Experimental findings from ChEMBL document CHEMBL1150811, “New modified eremophilanes from the roots of Psacalium radulifolium” (J Nat Prod, 2001) are described below.

One series has as its system Pseudomonas aeruginosa. The series can be described thus: Antimicrobial activity against Pseudomonas aeruginosa ATCC 27853. The series is classed as functional. In short, it runs like this: (§1)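 Agar dilution: each natural product suspended in 10% DMSO and added at various concentrations to melted agar in Petri dishes; plates incubated 24 h at 37 °C; gentamicin and nystatin as reference standards; run in duplicate.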

Another series relates to Escherichia coli. As to the kind of experiment: Antimicrobial activity against Escherichia coli ATCC 8937. The series is classed as functional. The method, boiled down:
as §1

A further series relates to Staphylococcus aureus. As to the kind of experiment: Antimicrobial activity against Staphylococcus aureus ATCC 6358.
The subject of another series is Artemia salina. As to the kind of experiment: Toxicity against Artemia salina. The series is classed as organism-based. The following applies: in vivo.
The subject of a further series is Candida albicans. The series can be described thus: Antimicrobial activity against Candida albicans ATCC 10231. The series is classed as functional. In short, it runs like this:
as §1

In the next series the test system is Proteus mirabilis. As to the kind of experiment: Antimicrobial activity against Proteus mirabilis ATCC 12453. The series is classed as functional. In short, it runs like this: as §1

Converted amounts (≈) assume the structure as drawn.

Usually MIC stands for the lowest concentration that inhibits growth of the organism. Read a low MIC as a more susceptible organism.

On to `Cc1coc2c(O)c3c(c(Cc4oc5c(O)c6c(c(C)c5c4C)[C@@H](C)CCC6)c12)[C@@H](C)CCC3` [ADENOSTIN A], for which the MIC is greater than 400 µg/mL in the series on Pseudomonas aeruginosa, greater than 400 µg/mL against Escherichia coli, 50 µg/mL (≈ 109 µM) in the series with Staphylococcus aureus and greater than 400 µg/mL against Candida albicans. The LD50 with Artemia salina was found to be 230 ppm.
Regarding `COc1c2c(c(C)c3c1OC(=O)[C@@]3(C)O)[C@@H](C)CCC2` [RADULIFOLIN B], the MIC in the series on Pseudomonas aeruginosa was greater than 400 µg/mL; in the series on Escherichia coli it was greater than 400 µg/mL; with Staphylococcus aureus, 100 µg/mL (≈ 362 µM); against Candida albicans, greater than 400 µg/mL. The molecule further came in with an LD50 in the series with Artemia salina of 52.5 ppm.
With `C[C@H]1CCCc2c(O)c(O)c3c(c21)COC(=O)C3(C)O` (mixture of isomers), the MIC with Pseudomonas aeruginosa is greater than 400 µg/mL; against Escherichia coli, greater than 400 µg/mL; against Staphylococcus aureus, 200 µg/mL; in the series with Candida albicans it was greater than 400 µg/mL. Moreover, the LD50 in the series on Artemia salina was 230 ppm.
`Cc1coc2c(O)c3c(c(C)c12)[C@@H](C)CCC3` [CACALOL]: the MIC with Pseudomonas aeruginosa is greater than 400 µg/mL; in the series on Escherichia coli it was 25 µg/mL (≈ 109 µM); against Staphylococcus aureus, 12 µg/mL (≈ 52.1 µM); in the series on Proteus mirabilis, 12 µg/mL (≈ 52.1 µM); in the series with Candida albicans, 12 µg/mL (≈ 52.1 µM). For the same molecule, the LD50 in the series on Artemia salina worked out at 12 ppm.
For `C/C=C\C(=O)O[C@@H]1c2c(C)coc2C(=O)C2=CCC[C@H](C)[C@]21C` [NEOADENOSTYLONE], the MIC in the series on Pseudomonas aeruginosa, against Escherichia coli, in the series with Staphylococcus aureus and in the series on Candida albicans was greater than 400 µg/mL throughout. In the series with Artemia salina, this molecule had an LD50 of 21.7 ppm.
Regarding `CC(=O)O[C@@H]1c2c(C)coc2C(=O)C2=CCC[C@H](C)[C@]21C` [DECOMPOSTIN], the MIC against Pseudomonas aeruginosa, against Escherichia coli, with Staphylococcus aureus, in the series on Proteus mirabilis and against Candida albicans was greater than 400 µg/mL in each case. In the series on Artemia salina, this molecule displayed an LD50 greater than 1000 ppm.
Turning to `COc1c2c(c(C)c3c(C)coc13)[C@@H](C)CC=C2`, the minimum inhibitory concentration (MIC) against Pseudomonas aeruginosa was greater than 400 µg/mL; against Escherichia coli, greater than 400 µg/mL; in the series on Staphylococcus aureus it was 400 µg/mL (≈ 1650 µM); against Proteus mirabilis it was greater than 400 µg/mL; in the series on Candida albicans it was greater than 400 µg/mL. In addition, the LD50 with Artemia salina is greater than 1000 ppm.
Turning to `Cc1coc2c1C(C)(O)C1=C(CCC[C@@H]1C)C2=O` (mixture of isomers) [cacalone/epi-cacalone], the MIC in the series on Pseudomonas aeruginosa was greater than 1000 µg/mL; with Escherichia coli, greater than 1000 µg/mL; against Staphylococcus aureus it was 250 µg/mL; in the series with Proteus mirabilis it was greater than 1000 µg/mL; in the series with Candida albicans, greater than 1000 µg/mL. This molecule also registered an LD50 in the series with Artemia salina of 269 ppm.
